Published values collected from several papers.
Protocols differ between the studies behind these lines.
Cell line: SK-MEL-2
Effect on: cell growth or viability

COc1cccc(Oc2ccccc2NC(=O)CNC(=O)c2cccc3ccccc23)c1  GI50 (SRB; 48 h): 0.182 µM
O=C1NC(=NCc2cccs2)S/C1=C\c1ccc2ncccc2c1  IC50: > 10 µM
COc1ccc(-c2ccc(-c3ccc(C(=N)N)nc3)s2)cc1  GI50 (SRB): 2.05 µM
O=C1NCCc2[nH]c(-c3ccncc3)cc21  IC50: > 10 µM
COc1ccc(C(=O)/C=C/c2ccccc2Br)cc1S(N)(=O)=O  GI50 (SRB; 48 h): 14.5 µM
COc1ccc(-c2ccc(-c3ccc(C(=N)N)nc3)s2)cc1Cl  GI50 (SRB): 2.15 µM
COc1ccc(C(=O)/C=C/c2ccc(Cl)c(Cl)c2)cc1S(N)(=O)=O  GI50 (SRB; 48 h): 5.6 µM
O=C(c1c(F)ccc(NS(=O)(=O)N2CC[C@@H](F)C2)c1F)c1c[nH]c2ncc(-c3cnc(C4CC4)nc3)cc12  IC50 (ATP luminescence; 72 h): > 20 µM
